Data from ChEMBL document CHEMBL3739271, “Synthesis and evaluation of a series of resveratrol analogues as potent anti-cancer agents that target tubulin” (2015).

Key:
Assay type in all cases: functional
[1] = system: SK-MEL-2; experiment: Cytotoxicity against human SK-MEL-2 cells by SRB assay
How it was run: (§1)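 NCI 60 human tumor cell line panel, sulforhodamine B (SRB) protein-stain read-out. Compounds were first screened at a single dose of 10^-5 M, and selected compounds were then tested in a five-dose format. GI50 is the drug concentration giving a 50% reduction in net protein increase relative to control cells.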

[2] = Cytotoxicity against human OVCAR4 cells by SRB assay; settings: OVCAR-4; how it was run: as §1
[3] = system: KM12; experiment: Cytotoxicity against human KM12 cells by SRB assay; how it was run: as §1
[4] = Cytotoxicity against human SF268 cells by SRB assay; settings: SF-268; how it was run: as §1
[5] = system: A549; experiment: Cytotoxicity against human A549 cells by SRB assay; how it was run: as §1
[6] = Cytotoxicity against human RPMI8226 cells by SRB assay; settings: RPMI-8226; how it was run: as §1
[7] = Cytotoxicity against human HOP92 cells by SRB assay; settings: HOP-92; how it was run: as §1
[8] = Cytotoxicity against human IGROV1 cells by SRB assay; settings: IGROV-1
How it was run: (§2)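 NCI 60-cell-line panel using sulforhodamine B protein stain. Initial single-dose screen at 10^-5 M, then five-dose testing. GI50 is the drug concentration giving a 50% reduction in net protein increase relative to control cells.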

[9] = system: A498; experiment: Cytotoxicity against human A498 cells by SRB assay; how it was run: as §1
[10] = system: K562; experiment: Cytotoxicity against human K562 cells by SRB assay; how it was run: as §1
[11] = system: MDA-MB-468; experiment: Cytotoxicity against human MDA-MB-468 cells by SRB assay; how it was run: as §1
[12] = system: MDA-MB-231; experiment: Cytotoxicity against human MDA-MB-231 cells by SRB assay; how it was run: as §1
[13] = Cytotoxicity against human SF539 cells by SRB assay; settings: SF-539; how it was run: as §1
[14] = system: HT-29; experiment: Cytotoxicity against human HT-29 cells by SRB assay; how it was run: as §1
[15] = Cytotoxicity against human SNB75 cells by SRB assay; settings: SNB-75; how it was run: as §1
[16] = Cytotoxicity against human LOXIMVI cells by SRB assay; settings: LOX IMVI; how it was run: as §2
[17] = Cytotoxicity against human MOLT4 cells by SRB assay; settings: MOLT-4; how it was run: as §1
[18] = system: NCI/ADR-RES; experiment: Cytotoxicity against human NCI/ADR-RES cells by SRB assay; how it was run: as §1
[19] = Cytotoxicity against human HOP62 cells by SRB assay; settings: HOP-62; how it was run: as §1
[20] = system: U-251; experiment: Cytotoxicity against human U251 cells by SRB assay; how it was run: as §1
[21] = Cytotoxicity against human Hs578T cells by SRB assay; settings: Hs-578T; how it was run: as §1
[22] = system: M14; experiment: Cytotoxicity against human M14 cells by SRB assay; how it was run: as §1
[23] = Cytotoxicity against human SNB19 cells by SRB assay; settings: SNB-19; how it was run: as §1
[24] = Cytotoxicity against human HL-60(TB) cells by SRB assay; how it was run: as §2
[25] = system: SK-MEL-28; experiment: Cytotoxicity against human SK-MEL-28 cells by SRB assay; how it was run: as §1
[26] = Cytotoxicity against human SW620 cells by SRB assay; settings: SW-620; how it was run: as §1
[27] = system: ACHN; experiment: Cytotoxicity against human ACHN cells by SRB assay; how it was run: as §1
[28] = Cytotoxicity against human HCC2998 cells by SRB assay; settings: HCC 2998; how it was run: as §1
[29] = system: 786-0; experiment: Cytotoxicity against human 786-0 cells by SRB assay; how it was run: as §1
[30] = Cytotoxicity against human HCT15 cells by SRB assay; settings: HCT-15; how it was run: as §1
[31] = Cytotoxicity against human UO31 cells by SRB assay; settings: UO-31; how it was run: as §1
[32] = system: CCRF-CEM; experiment: Cytotoxicity against human CCRF-CEM cells by SRB assay; how it was run: as §1
[33] = system: NCI-H522; experiment: Cytotoxicity against human NCI-H522 cells by SRB assay; how it was run: as §1
[34] = system: SR; experiment: Cytotoxicity against human SR cells by SRB assay; how it was run: as §1
[35] = Cytotoxicity against human SKOV3 cells by SRB assay; settings: SK-OV-3; how it was run: as §1
[36] = Cytotoxicity against human COLO205 cells by SRB assay; settings: COLO 205; how it was run: as §1
[37] = system: NCI-H23; experiment: Cytotoxicity against human NCI-H23 cells by SRB assay; how it was run: as §1
[38] = system: MDA-MB-435; experiment: Cytotoxicity against human MDA-MB-435 cells by SRB assay; how it was run: as §1
[39] = Cytotoxicity against human OVCAR3 cells by SRB assay; settings: OVCAR-3; how it was run: as §1
[40] = system: CAKI-1; experiment: Cytotoxicity against human CAKI-1 cells by SRB assay; how it was run: as §1
[41] = system: SK-MEL-5; experiment: Cytotoxicity against human SK-MEL-5 cells by SRB assay; how it was run: as §1
[42] = Cytotoxicity against human HCT116 cells by SRB assay; settings: HCT-116; how it was run: as §1
[43] = Cytotoxicity against human SF295 cells by SRB assay; settings: SF-295; how it was run: as §1
[44] = system: MCF7; experiment: Cytotoxicity against human MCF7 cells by SRB assay; how it was run: as §1
[45] = Cytotoxicity against human UACC62 cells by SRB assay; settings: UACC-62; how it was run: as §1

Structure (SMILES): COc1cc(/C=C(\C#N)c2cc(OC)c(OC)c(OC)c2)cc(OC)c1
- GI50 [1]: 5440 nM
- GI50 [2]: 7480 nM
- GI50 [3]: 4970 nM
- GI50 [4]: 25300 nM
- GI50 [5]: 6350 nM
- GI50 [6]: 6640 nM
- GI50 [7]: 3570 nM
- GI50 [8]: 14600 nM
- GI50 [9]: 1290 nM
- GI50 [10]: 3140 nM
- GI50 [11]: 3440 nM
- GI50 [12]: 4830 nM
- GI50 [13]: 6600 nM
- GI50 [14]: 4240 nM
- GI50 [15]: 2670 nM
- GI50 [16]: 5310 nM
- GI50 [17]: 28200 nM
- GI50 [18]: 3250 nM
- GI50 [19]: 7630 nM
- GI50 [20]: 7820 nM
- GI50 [21]: 16700 nM
- GI50 [22]: 4450 nM
- GI50 [23]: 5460 nM
- GI50 [24]: 68600 nM
- GI50 [25]: 14000 nM
- GI50 [26]: 5170 nM
- GI50 [27]: 9780 nM
- GI50 [28]: 97000 nM
- GI50 [29]: 13000 nM
- GI50 [30]: 4470 nM
- GI50 [31]: 1920 nM
- GI50 [32]: 51200 nM
- GI50 [33]: 20500 nM
- GI50 [34]: 4140 nM
- GI50 [35]: 14400 nM
- GI50 [36]: 5160 nM
- GI50 [37]: 43000 nM
- GI50 [38]: 1630 nM
- GI50 [39]: 6690 nM
- GI50 [40]: 6190 nM
- GI50 [41]: 4700 nM
- GI50 [42]: 6050 nM
- GI50 [43]: 5330 nM
- GI50 [44]: 4350 nM
- GI50 [45]: 2420 nM

Structure (SMILES): COc1ccc(/C=C/c2cc(OC)cc(OC)c2/C=C(\C#N)c2ccc(OC)cc2)cc1
- GI50 [2]: 500 nM
- GI50 [3]: 780 nM
- GI50 [4]: 4710 nM
- GI50 [5]: 910 nM
- GI50 [6]: 1160 nM
- GI50 [8]: 2350 nM
- GI50 [9]: 380 nM
- GI50 [10]: 430 nM
- GI50 [11]: 1720 nM
- GI50 [12]: 2780 nM
- GI50 [13]: 270 nM
- GI50 [14]: 690 nM
- GI50 [15]: 470 nM
- GI50 [17]: 4380 nM
- GI50 [18]: 650 nM
- GI50 [19]: 970 nM
- GI50 [20]: 640 nM
- GI50 [21]: 680 nM
- GI50 [22]: 1380 nM
- GI50 [23]: > 100000 nM
- GI50 [24]: 1660 nM
- GI50 [25]: 750 nM
- GI50 [26]: 500 nM
- GI50 [27]: 830 nM
- GI50 [28]: 2490 nM
- GI50 [29]: 1720 nM
- GI50 [30]: 650 nM
- GI50 [31]: 810 nM
- GI50 [32]: 750 nM
- GI50 [33]: 240 nM
- GI50 [34]: 910 nM
- GI50 [35]: 1350 nM
- GI50 [36]: 1240 nM
- GI50 [38]: 240 nM
- GI50 [39]: 630 nM
- GI50 [40]: 500 nM
- GI50 [41]: 2280 nM
- GI50 [42]: 490 nM
- GI50 [43]: 360 nM
- GI50 [44]: 390 nM
- GI50 [45]: 700 nM

Structure (SMILES): COc1ccc(/C=C(\C#N)c2cc(OC)cc(OC)c2)cc1
- GI50 [1]: 880 nM
- GI50 [2]: 730 nM
- GI50 [3]: 380 nM
- GI50 [4]: 840 nM
- GI50 [5]: 380 nM
- GI50 [6]: 330 nM
- GI50 [8]: 530 nM
- GI50 [9]: 250 nM
- GI50 [10]: 310 nM
- GI50 [11]: 290 nM
- GI50 [12]: 430 nM
- GI50 [13]: 220 nM
- GI50 [14]: 280 nM
- GI50 [15]: 290 nM
- GI50 [16]: 580 nM
- GI50 [17]: 430 nM
- GI50 [18]: 270 nM
- GI50 [19]: 510 nM
- GI50 [20]: 343 nM
- GI50 [21]: 310 nM
- GI50 [22]: 280 nM
- GI50 [23]: 980 nM
- GI50 [24]: 280 nM
- GI50 [25]: 490 nM
- GI50 [26]: 420 nM
- GI50 [27]: 530 nM
- GI50 [28]: 340 nM
- GI50 [29]: 420 nM
- GI50 [30]: 330 nM
- GI50 [31]: 490 nM
- GI50 [32]: 320 nM
- GI50 [33]: 90 nM
- GI50 [34]: 290 nM
- GI50 [35]: 370 nM
- GI50 [36]: 270 nM
- GI50 [37]: 530 nM
- GI50 [38]: 170 nM
- GI50 [39]: 300 nM
- GI50 [40]: 540 nM
- GI50 [41]: 270 nM
- GI50 [42]: 330 nM
- GI50 [43]: 220 nM
- GI50 [44]: 310 nM
- GI50 [45]: 400 nM
